Only some compounds are listed: those with a hit (about 2.6% of all), similar ones and a draw of the others.
Rad51 HR inh: human RAD51 strand exchange inhibitors, primary screen, biochemical, fluorescence | hRad51 DNA strand exchange, fluorescence dequenching | actives 0.085% (n = 200,000) | AID 1385, 2008 | inhibition, % at 10 µM;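 active = inhibition above 40% at the single screening dose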;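 also: 0% = DMSO control wells and 100% = blanks with heterologous ssDNA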
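System: human Rad51 nucleoprotein filaments preassembled on unlabelled ssDNA. Reagent: labelled 47-mer dsDNA for strand exchange. Schedule: 30-min compound preincubation and 15-min exchange, both room temperature. Measured by: FRET fluorescence dequenching, excitation 485 nm, emission 520 nm. Read-out: Fluorescence-based percent inhibition, control- and blank-normalised. Benchmarks: plate controls and plate blanks.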
HSV replic up: enhancers of HSV replication in host cells, fold increase, host cell viability; maximum fold increase; actives 0.005% (n = 220,000); HSV replication augmentation in cells; in the data active = maximum fold increase above about 1.5; tested in PC3 cells
Hsp70 act: Hsp70 transcriptional activators, primary screen, cell-based, HeLa, Hsp70 promoter luciferase, luminescence, 10 µM | HeLa Hsp70 promoter luciferase reporter; scaled: vehicle 0, proteasome-inhibitor control 100% | activation, % at 10 µM | actives 0.04% (n = 200,000) | AID 1203, 2008;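 active = activation above the mean across all tested compounds plus 3 SD, cutoff set per campaign, cut at about 5.5% in these data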;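 also: 100% = MG132 at 30 µM as the positive control and 0% = DMSO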
HSF-1 act: HSF-1 activators, primary screen, NIH3T3-HGL cells, MG132 stress, luminescence, single point; NIH3T3-HGL HSF-1 luciferase reporter, 8 h; 100% = twice DMSO control signal; activation, % at 9 µM; actives 1.7% (n = 300,000); AID 504408, 2011;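 active = mean replicate activation of at least 50% with a set share of replicates each reaching 50%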;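 also: 0% = median of the neutral control wells and 100% = twice that signal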
Mdm2 ligase inh: MDM2-luciferase reporter signal enhancers, primary screen, MDM2 E3 ligase inhibitor project, cell-based, luminescence, 1536-well; actives 0.11% (n = 210,000); E3 ubiquitin-protein ligase Mdm2 (Homo sapiens), Q00987; AID 1230, 2008; signal enhancement, % at 5 µM; cell-based MDM2 ubiquitination luciferase reporter, 2 h; 0 = plate control, 100 = twice control, blank-subtracted;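 active = signal enhancement of 30% or more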;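 also: luminescence tracks abundance of the self-degrading MDM2-luciferase fusion protein; higher signal means inhibition of MDM2 E3 ligase activity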
Target sequence (Q00987 whole entry, looked up, the tested form may be a part): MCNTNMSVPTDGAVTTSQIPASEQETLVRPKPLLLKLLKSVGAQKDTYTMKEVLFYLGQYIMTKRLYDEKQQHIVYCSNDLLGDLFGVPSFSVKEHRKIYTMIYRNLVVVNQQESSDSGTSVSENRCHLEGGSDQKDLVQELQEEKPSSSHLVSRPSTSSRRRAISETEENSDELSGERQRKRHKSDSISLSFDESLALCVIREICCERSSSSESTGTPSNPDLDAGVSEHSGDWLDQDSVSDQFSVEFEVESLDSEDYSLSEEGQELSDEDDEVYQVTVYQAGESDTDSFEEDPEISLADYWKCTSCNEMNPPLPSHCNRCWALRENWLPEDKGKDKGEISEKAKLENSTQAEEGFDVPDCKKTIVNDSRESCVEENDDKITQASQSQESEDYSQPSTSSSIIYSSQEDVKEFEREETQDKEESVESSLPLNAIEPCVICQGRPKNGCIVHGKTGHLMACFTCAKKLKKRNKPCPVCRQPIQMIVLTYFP
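Test system: stable mammalian line carrying autodegrading MDM2–luciferase fusion reporter; quantity: 2000 cells in each well; times: 4 h cell settling then 2 h compound exposure, 37 °C; detection: luminescence with SteadyLite reagent, 15 min at room temperature; evaluation: percent signal gain over controls, blank-subtracted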
HSF1 inhib: HSF1 inhibitors in luciferase reporter cells, primary screen, cell-based, NIH3T3, luminescence; AID 2098, 2009; actives 0.77% (n = 300,000); activity change, negative = inhibition, % at 7.5 µM (by protocol); NIH3T3-HGL HSE-luciferase, MG132-induced, luminescence 8 h; hits give low values;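 active = more than half of replicate wells show activity change below -50%, luminescence cut by over half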;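 also: luciferase reports HSF-1 transcriptional activity via heat shock element; 0% = median of DMSO wells and -100% = zero luminescence signal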
Starred values were filed as active, the others as inactive; i = inactive; u = inconclusive; x = not tested or not shown.

SMILES | Rad51 HR inh | HSV replic up | Hsp70 act | HSF-1 act | Mdm2 ligase inh | HSF1 inhib
O=C(Cc1nc2ccccc2[nH]1)c1ccc(Br)cc1 | -10.0 | i | -0.1 | 101.3* | -20.8 | 49.1
OC(COc1ccc2ccccc2c1Br)Cn1cnc(-c2ccccc2)c1 (stereo not drawn) | 12.5 | i | -0.6 | -85.1 | -12.4 | -81.7*
CCCCCCN(C(=O)CCCCCN1C(=O)NC(c2ccc(-c3ccccc3)cc2)C(C(=O)OCc2ccccc2)=C1C)C(C(=O)NCCCC)c1ccc(O)cc1 (stereo not drawn) | -2.4 | i | -0.1 | x | x | x
Cc1cccc(OCCCC(=O)Nc2ccc(S(N)(=O)=O)cc2)c1 | -0.5 | i | -0.1 | 12.1 | 0.4 | -2.7
CCC(=O)Nc1nc(=S)ss1 | 62.2* | i | -0.3 | 17.6 | 5.2 | 0.8
Cc1ccc(-c2csc(NC(=O)c3ccc([N+](=O)[O-])o3)n2)cc1 | x | x | x | 64.8* | x | 37.6
O=C(O)c1ccc2c(c1)C(=O)N(N1C(=O)c3ccccc3C1=O)C2=O | 10.1 | i | -0.1 | -12.2 | -12.4 | -4.6
COc1ccccc1C(=O)NC1CCSc2ccccc21 (stereo not drawn) | x | x | x | 63.2* | x | 16.6
COc1ccccc1N1C(=O)S/C(=C\c2cc(C)n(C)c2C)C1=O | -10.5 | i | 0.1 | 53.5* | -90.3 | 10.3
CCN(c1ccccc1)S(=O)(=O)c1ccc(Cl)c(NC(=O)COC(=O)c2cccc(OC)c2O)c1 | x | i | 0.6 | 59.0* | x | 52.9
O=C(Nc1ccc(Br)cn1)c1ccc(Cl)s1 | x | x | x | u | x | 35.5
CC(C)(C)c1ccc(C(=O)NCCOc2ccccc2)cc1 | x | x | x | -67.6 | x | -67.9*
COc1ccc(-c2cc(C3CCNCC3)[nH]n2)cc1 | x | x | x | -23.3 | x | -3.2
O=C(COC(=O)c1ccc(Cl)c([N+](=O)[O-])c1)NC1CCCC1 | x | x | x | 0.6 | x | -7.8
CCCn1c(SCC(=O)NC2CCCC2)nc2c1c(=O)n(C)c(=O)n2C | x | x | x | 4.1 | x | -3.2
COc1ccc(-n2nc(C(=O)NCC(=O)N3CCN(c4ccccc4)CC3)c3ccccc3c2=O)cc1OC | x | x | x | 1.6 | x | 9.3
O=C(COC(=O)CNS(=O)(=O)c1cccc(Br)c1)NC(=O)Nc1ccc2c(c1)OCCO2 | x | i | 0.0 | x | -7.7 | x
O=C(CCCN1C(=O)C2CC=CCC2C1=O)Nc1cccc(F)c1 (stereo not drawn) | x | x | x | -5.5 | x | 7.8
CC(C)Oc1ccc(CNC(=O)Cn2ccc3cc(S(=O)(=O)N4CCCC4)ccc32)cc1 | x | x | x | 18.4 | x | 4.9
O=[N+]([O-])c1cccc(NC(=S)Nc2nc(-c3ccc(Cl)cc3Cl)cs2)c1 | x | x | x | -13.0 | x | -2.9
O=C(NCC(=O)N(c1ccc(F)cc1)C(C(=O)NC1CCCC1)c1ccncc1)c1ccco1 (stereo not drawn) | x | x | x | -9.8 | x | 1.3
N#CC1=C(N)C(C#N)(C#N)C(c2cccnc2)C2CC(c3ccccc3)CC=C12 (stereo not drawn) | -2.3 | i | -0.3 | -66.2 | -14.0 | -55.4*
CC(C)(C)c1ccc(C(=O)NCCOc2ccccc2F)cc1 | x | x | x | -74.0 | x | -70.8*
COc1cc(SC)ccc1C(=O)N1CCN(Cc2ccc3c(c2)OCO3)CC1 | x | x | x | -8.3 | x | -9.6
Cc1nonc1CN(C)C(=O)c1cc(COc2ccc(F)cc2Cl)on1 | x | x | x | 21.2 | x | 8.6
SMILES | Rad51 HR inh | HSV replic up | Hsp70 act | HSF-1 act | Mdm2 ligase inh | HSF1 inhib
O=C(NNc1nc2c(F)cc(F)cc2s1)C1COc2ccccc2O1 (stereo not drawn) | -0.1 | i | 0.4 | -3.9 | -3.6 | -2.3
CC(O)CNCCNCc1c(OCc2ccccc2)ccc2ccccc12 (stereo not drawn) | -3.6 | i | 0.1 | 20.8 | -13.1 | 8.1
Cc1ccc(-n2nc3c(=O)n(C(C)C(=O)NCc4ccc(Cl)cc4)nc(C)c3c2C)cc1 (stereo not drawn) | x | x | x | 4.1 | x | 4.3
O=S(=O)(c1ccc(Br)c2ccccc12)N1CCCC1 | x | x | x | 10.0 | x | 1.0
O=C1C2CCCN2C(=O)N1CCCCN1CCN(c2cccc(Cl)c2)CC1 (stereo not drawn) | 27.3 | i | -0.2 | 2.7 | -28.5 | -2.8
Nc1nc(CCl)nc(Nc2ccc3ccccc3c2)n1 | -5.6 | i | x | 111.3* | -27.5 | 80.4
O=C(COc1ccccc1C(=O)c1cnn(-c2ccccc2)c1)Nc1ccc2ccccc2c1 | -13.3 | i | 0.2 | 28.6 | 8.3 | 15.7
Cc1cc(C)c(OCCCCn2cnc3ccccc3c2=O)c(C)c1 | -1.8 | i | 0.0 | 56.3* | 2.4 | 23.2
Cc1nc2ccccc2cc1OCc1ccc(Cl)cc1 | 1.0 | i | 0.0 | 59.1* | -14.2 | 37.0
CC(C)n1cc(CN2CCC(C(=O)Nc3ccc(Oc4ccccc4F)cc3)CC2)cn1 | x | x | x | 0.6 | x | -5.8
COc1cc(OC)cc(C(=O)N2CCN(c3ccc(N4CCOCC4)nn3)CC2)c1 | x | x | x | 8.9 | x | -3.0
O=c1[nH]c2ccc(S(=O)(=O)N3CCN(c4ccc(F)cc4)CC3)cc2o1 | 13.3 | i | x | -1.9 | -16.3 | 6.6
O=C(O)CC1=C(Nc2ccccc2)C(=O)N(c2ccccc2)C1c1ccc(Br)cc1 (stereo not drawn) | -129.7 | i | -0.1 | 56.8* | 3.4 | 38.4
Cc1ccc(-c2nc(NC(=O)c3nn(C)cc3[N+](=O)[O-])sc2C)cc1 | 2.6 | i | 1.0 | 28.1 | -9.9 | 8.2
CC(C)c1ccc(NC(=O)COc2ccc(F)cc2C(=O)c2cnn(-c3ccccc3)c2)cc1 | 3.3 | i | -0.1 | 60.4* | -1.7 | 33.9
NS(=O)(=O)c1ccc(NS(=O)(=O)c2ccc(NC(=S)Nc3ccccc3)cc2)cc1 | -1.3 | i | -0.2 | 53.8* | 2.0 | 30.1
CSc1cccc(NC(=O)c2cnn3ccccc23)c1 | 6.3 | i | x | 81.1* | -30.4 | 51.7
COc1ccc(OC)c(-n2nnnc2SCC(=O)NCc2ccc3c(c2)OCO3)c1 | 2.3 | i | 0.0 | -76.7 | -6.2 | -71.9*
COc1ccc(C(=O)NC2CCN(C(=S)NCc3ccco3)CC2)cc1 | 0.6 | i | -0.2 | 55.9* | -35.8 | 33.0
O=C(CCC(=O)c1cccs1)NCc1cccc(C(F)(F)F)c1 | x | x | x | 8.9 | x | -4.1
Clc1ccc(-c2cn3c(n2)-c2ccccc2C3)cc1Cl | 3.7 | i | -0.3 | 52.9* | -19.9 | 18.3
Cc1ccc(CNC(=O)c2ccc([N+](=O)[O-])o2)cc1 | 10.8 | i | -0.2 | 60.7* | -13.0 | 5.6
Brc1ccc(-n2cnc(-c3ccccc3)c2)cc1 | x | x | x | 77.5* | x | 45.9
Cc1ccc(C)c(NC(=O)C(Sc2nnc(-c3cccs3)o2)c2ccccc2)c1 (stereo not drawn) | 0.9 | i | -0.2 | x | 50.1* | x
COc1ccc2cc3c(N)nn(C(=O)Cc4c[nH]c5ccccc45)c3nc2c1 | -25.7 | i | x | -64.8 | -37.7 | -53.6*
COc1ccc(CCNC(=O)C2CCCN(Cc3nc(-c4ccccc4C)oc3C)C2)cc1OC (stereo not drawn) | x | x | -0.2 | 72.1* | 3.1 | 28.7
